Experimental data published in PMC3286832 (Nature Communications, 2011).

Experiments:
[1] = test system: hDNMT3A K47 methylation in 293T cells; assay: Methylation in 293T cells; format: cell-based, human; settings: coexpression in 293T cells, metabolic labelling with 3H-Met or western blot
Outline: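 GLP stable knockdown 293T cells expressed Myc-hDNMT3A (WT or K47R), with or without Flag-GLP or G9a, for 36 h. Cells were starved 30 min in methionine-free medium with cycloheximide (100 μg ml−1) and chloramphenicol (40 μg ml−1), then labelled 4 h with 10 μCi ml−1 L-[methyl-3H]methionine. Myc-hDNMT3A was immunoprecipitated with anti-Myc, washed with 600 mM NaCl IPH buffer, and detected by autoradiography.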

[2] = test system: MPP8–GLP interaction in 293T cells; assay: Co-immunoprecipitation of MPP8 and GLP in 293T cells; format: cell-based, human
Outline: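 293T cells (parental, or MPP8 stable knockdown for the chromodomain W80A mutant) were cotransfected with Flag-MPP8 and HA-GLP (WT, K199R, K205R or K209R) for 48 h. Lysates were immunoprecipitated with 1 μg anti-HA or anti-Flag on protein-G agarose, washed with IPH containing 300 or 600 mM NaCl, and analysed by western blot. Input was 5%.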

Row | Molecule | methylation of hDNMT3A in cells [1] | MPP8–GLP interaction in cells [2]
1 | GLP: G9a-like protein, wild-type (protein, left off: HA, end not stated, kept) MAAADAEAVPARGEPQQDCCVKTELLGEETPMAADEGSAEKQAGEAHMAADGETNGSCENSDASSHANAAKHTQDSARVNPQDGTNTLTRIAENGVSERDSEAAKQNHVTADDFVQTSVIGSNGYILNKPALQAQPLRTTSTLASSLPGHAAKTLPGGAGKGRTPSAFPQTPAAPPATLGEGSADTEDRKLPAPGADVKVHRARKTMPKSVVGLHAASKDPREVREARDHKEPKEEINKNISDFGRQQLLPPFPSLHQSLPQNQCYMATTKSQTACLPFVLAAAVSRKKKRRMGTYSLVPKKKTKVLKQRTVIEMFKSITHSTVGSKGEKDLGASSLHVNGESLEMDSDEDDSEELEEDDGHGAEQAAAFPTEDSRTSKESMSEADRAQKMDGESEEEQESVDTGEEEEGGDESDLSSESSIKKKFLKRKGKTDSPWIKPARKRRRRSRKKPSGALGSESYKSSAGSAEQTAPGDSTGYMEVSLDSLDLRVKGILSSQAEGLANGPDVLETDGLQEVPLCSCRMETPKSREITTLANNQCMATESVDHELGRCTNSVVKYELMRPSNKAPLLVLCEDHRGRMVKHQCCPGCGYFCTAGNFMECQPESSISHRFHKDCASRVNNASYCPHCGEESSKAKEVTIAKADTTSTVTPVPGQEKGSALEGRADTTTGSAAGPPLSEDDKLQGAASHVPEGFDPTGPAGLGRPTPGLSQGPGKETLESALIALDSEKPKKLRFHPKQLYFSARQGELQKVLLMLVDGIDPNFKMEHQNKRSPLHAAAEAGHVDICHMLVQAGANIDTCSEDQRTPLMEAAENNHLEAVKYLIKAGALVDPKDAEGSTCLHLAAKKGHYEVVQYLLSNGQMDVNCQDDGGWTPMIWATEYKHVDLVKLLLSKGSDINIRDNEENICLHWAAFSGCVDIAEILLAAKCDLHAVNIHGDSPLHIAARENRYDCVVLFLSRDSDVTLKNKEGETPLQCASLNSQVWSALQMSKALQDSAPDRPSPVERIVSRDIARGYERIPIPCVNAVDSEPCPSNYKYVSQNCVTSPMNIDRNITHLQYCVCIDDCSSSNCMCGQLSMRCWYDKDGRLLPEFNMAEPPLIFECNHACSCWRNCRNRVVQNGLRARLQLYRTRDMGWGVRSLQDIPPGTFVCEYVGELISDSEADVREEDSYLFDLDNKDGEVYCIDARFYGNVSRFINHHCEPNLVPVRVFMAHQDLRFPRIAFFSTRLIEAGEQLGFDYGERFWDIKGKLFSCRCGSPKCRHSSAALAQRQASAAQEAQEDGLPDTSSAAAADPL | markedly increased | 
2 | GLP K199R: HA–GLP K199R mutant (protein, left off: HA, end not stated, kept) MAAADAEAVPARGEPQQDCCVKTELLGEETPMAADEGSAEKQAGEAHMAADGETNGSCENSDASSHANAAKHTQDSARVNPQDGTNTLTRIAENGVSERDSEAAKQNHVTADDFVQTSVIGSNGYILNKPALQAQPLRTTSTLASSLPGHAAKTLPGGAGKGRTPSAFPQTPAAPPATLGEGSADTEDRKLPAPGADVRVHRARKTMPKSVVGLHAASKDPREVREARDHKEPKEEINKNISDFGRQQLLPPFPSLHQSLPQNQCYMATTKSQTACLPFVLAAAVSRKKKRRMGTYSLVPKKKTKVLKQRTVIEMFKSITHSTVGSKGEKDLGASSLHVNGESLEMDSDEDDSEELEEDDGHGAEQAAAFPTEDSRTSKESMSEADRAQKMDGESEEEQESVDTGEEEEGGDESDLSSESSIKKKFLKRKGKTDSPWIKPARKRRRRSRKKPSGALGSESYKSSAGSAEQTAPGDSTGYMEVSLDSLDLRVKGILSSQAEGLANGPDVLETDGLQEVPLCSCRMETPKSREITTLANNQCMATESVDHELGRCTNSVVKYELMRPSNKAPLLVLCEDHRGRMVKHQCCPGCGYFCTAGNFMECQPESSISHRFHKDCASRVNNASYCPHCGEESSKAKEVTIAKADTTSTVTPVPGQEKGSALEGRADTTTGSAAGPPLSEDDKLQGAASHVPEGFDPTGPAGLGRPTPGLSQGPGKETLESALIALDSEKPKKLRFHPKQLYFSARQGELQKVLLMLVDGIDPNFKMEHQNKRSPLHAAAEAGHVDICHMLVQAGANIDTCSEDQRTPLMEAAENNHLEAVKYLIKAGALVDPKDAEGSTCLHLAAKKGHYEVVQYLLSNGQMDVNCQDDGGWTPMIWATEYKHVDLVKLLLSKGSDINIRDNEENICLHWAAFSGCVDIAEILLAAKCDLHAVNIHGDSPLHIAARENRYDCVVLFLSRDSDVTLKNKEGETPLQCASLNSQVWSALQMSKALQDSAPDRPSPVERIVSRDIARGYERIPIPCVNAVDSEPCPSNYKYVSQNCVTSPMNIDRNITHLQYCVCIDDCSSSNCMCGQLSMRCWYDKDGRLLPEFNMAEPPLIFECNHACSCWRNCRNRVVQNGLRARLQLYRTRDMGWGVRSLQDIPPGTFVCEYVGELISDSEADVREEDSYLFDLDNKDGEVYCIDARFYGNVSRFINHHCEPNLVPVRVFMAHQDLRFPRIAFFSTRLIEAGEQLGFDYGERFWDIKGKLFSCRCGSPKCRHSSAALAQRQASAAQEAQEDGLPDTSSAAAADPL |  | had little effect
3 | GLP K205R: HA–GLP K205R mutant (protein, left off: HA, end not stated, kept) MAAADAEAVPARGEPQQDCCVKTELLGEETPMAADEGSAEKQAGEAHMAADGETNGSCENSDASSHANAAKHTQDSARVNPQDGTNTLTRIAENGVSERDSEAAKQNHVTADDFVQTSVIGSNGYILNKPALQAQPLRTTSTLASSLPGHAAKTLPGGAGKGRTPSAFPQTPAAPPATLGEGSADTEDRKLPAPGADVKVHRARRTMPKSVVGLHAASKDPREVREARDHKEPKEEINKNISDFGRQQLLPPFPSLHQSLPQNQCYMATTKSQTACLPFVLAAAVSRKKKRRMGTYSLVPKKKTKVLKQRTVIEMFKSITHSTVGSKGEKDLGASSLHVNGESLEMDSDEDDSEELEEDDGHGAEQAAAFPTEDSRTSKESMSEADRAQKMDGESEEEQESVDTGEEEEGGDESDLSSESSIKKKFLKRKGKTDSPWIKPARKRRRRSRKKPSGALGSESYKSSAGSAEQTAPGDSTGYMEVSLDSLDLRVKGILSSQAEGLANGPDVLETDGLQEVPLCSCRMETPKSREITTLANNQCMATESVDHELGRCTNSVVKYELMRPSNKAPLLVLCEDHRGRMVKHQCCPGCGYFCTAGNFMECQPESSISHRFHKDCASRVNNASYCPHCGEESSKAKEVTIAKADTTSTVTPVPGQEKGSALEGRADTTTGSAAGPPLSEDDKLQGAASHVPEGFDPTGPAGLGRPTPGLSQGPGKETLESALIALDSEKPKKLRFHPKQLYFSARQGELQKVLLMLVDGIDPNFKMEHQNKRSPLHAAAEAGHVDICHMLVQAGANIDTCSEDQRTPLMEAAENNHLEAVKYLIKAGALVDPKDAEGSTCLHLAAKKGHYEVVQYLLSNGQMDVNCQDDGGWTPMIWATEYKHVDLVKLLLSKGSDINIRDNEENICLHWAAFSGCVDIAEILLAAKCDLHAVNIHGDSPLHIAARENRYDCVVLFLSRDSDVTLKNKEGETPLQCASLNSQVWSALQMSKALQDSAPDRPSPVERIVSRDIARGYERIPIPCVNAVDSEPCPSNYKYVSQNCVTSPMNIDRNITHLQYCVCIDDCSSSNCMCGQLSMRCWYDKDGRLLPEFNMAEPPLIFECNHACSCWRNCRNRVVQNGLRARLQLYRTRDMGWGVRSLQDIPPGTFVCEYVGELISDSEADVREEDSYLFDLDNKDGEVYCIDARFYGNVSRFINHHCEPNLVPVRVFMAHQDLRFPRIAFFSTRLIEAGEQLGFDYGERFWDIKGKLFSCRCGSPKCRHSSAALAQRQASAAQEAQEDGLPDTSSAAAADPL |  | impairs GLP–MPP8 interaction in cells
4 | GLP K209R: HA–GLP K209R mutant (protein, left off: HA, end not stated, kept) MAAADAEAVPARGEPQQDCCVKTELLGEETPMAADEGSAEKQAGEAHMAADGETNGSCENSDASSHANAAKHTQDSARVNPQDGTNTLTRIAENGVSERDSEAAKQNHVTADDFVQTSVIGSNGYILNKPALQAQPLRTTSTLASSLPGHAAKTLPGGAGKGRTPSAFPQTPAAPPATLGEGSADTEDRKLPAPGADVKVHRARKTMPRSVVGLHAASKDPREVREARDHKEPKEEINKNISDFGRQQLLPPFPSLHQSLPQNQCYMATTKSQTACLPFVLAAAVSRKKKRRMGTYSLVPKKKTKVLKQRTVIEMFKSITHSTVGSKGEKDLGASSLHVNGESLEMDSDEDDSEELEEDDGHGAEQAAAFPTEDSRTSKESMSEADRAQKMDGESEEEQESVDTGEEEEGGDESDLSSESSIKKKFLKRKGKTDSPWIKPARKRRRRSRKKPSGALGSESYKSSAGSAEQTAPGDSTGYMEVSLDSLDLRVKGILSSQAEGLANGPDVLETDGLQEVPLCSCRMETPKSREITTLANNQCMATESVDHELGRCTNSVVKYELMRPSNKAPLLVLCEDHRGRMVKHQCCPGCGYFCTAGNFMECQPESSISHRFHKDCASRVNNASYCPHCGEESSKAKEVTIAKADTTSTVTPVPGQEKGSALEGRADTTTGSAAGPPLSEDDKLQGAASHVPEGFDPTGPAGLGRPTPGLSQGPGKETLESALIALDSEKPKKLRFHPKQLYFSARQGELQKVLLMLVDGIDPNFKMEHQNKRSPLHAAAEAGHVDICHMLVQAGANIDTCSEDQRTPLMEAAENNHLEAVKYLIKAGALVDPKDAEGSTCLHLAAKKGHYEVVQYLLSNGQMDVNCQDDGGWTPMIWATEYKHVDLVKLLLSKGSDINIRDNEENICLHWAAFSGCVDIAEILLAAKCDLHAVNIHGDSPLHIAARENRYDCVVLFLSRDSDVTLKNKEGETPLQCASLNSQVWSALQMSKALQDSAPDRPSPVERIVSRDIARGYERIPIPCVNAVDSEPCPSNYKYVSQNCVTSPMNIDRNITHLQYCVCIDDCSSSNCMCGQLSMRCWYDKDGRLLPEFNMAEPPLIFECNHACSCWRNCRNRVVQNGLRARLQLYRTRDMGWGVRSLQDIPPGTFVCEYVGELISDSEADVREEDSYLFDLDNKDGEVYCIDARFYGNVSRFINHHCEPNLVPVRVFMAHQDLRFPRIAFFSTRLIEAGEQLGFDYGERFWDIKGKLFSCRCGSPKCRHSSAALAQRQASAAQEAQEDGLPDTSSAAAADPL |  | had little effect
